How the values were obtained:
Assay type in all cases: cell-based, human
[1] = system: DACT family in MM.1S cells; test: Immunoblotting of DACT family expression; settings: 24 h
Procedure, shortened: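 Total lysates were prepared in RIPA buffer with protease/phosphatase inhibitors and immunoblotted for DACT1, DACT2 and DACT3, normalised to GAPDH with chemiluminescence detection. Data are mean ± SEM.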

[2] = system: acetylation of histone H3, H4 and tubulin in MM.1S cells; test: Immunoblotting of acetylated proteins; settings: 30-1000 nM, 6 h
Procedure, shortened: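 Histones were extracted afterwards, and acetylation of histone H3, H4 and tubulin was assessed by immunoblotting with chemiluminescence detection.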

[3] = system: cleaved caspase-3 in MM.1S and RPMI8226 cells; test: Immunoblotting for cleaved caspase-3; settings: 1000 nM
Procedure, shortened: (§1)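 Total lysates were made in RIPA buffer with protease/phosphatase inhibitors, quantified by BCA and immunoblotted, with chemiluminescence detection and GAPDH normalisation. Data are mean ± SEM; one-way ANOVA vs control.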

[4] = system: cyclin D1 and CDK4 in MM.1S and RPMI8226 cells; test: Immunoblotting for CDK4 and cyclin D1; settings: MM.1S cells, higher concentration ranges, 24 h
Procedure, shortened: as §1

Q: How did the “protein expression of DACT3” value ([1]; 3000 nM) turn out when O=C(CCCCCCC(=O)Nc1ccccc1)NO [SAHA, Suberoylanilide hydroxamic acid] was run?
A: Its value is “significantly enhanced”.

Q: What about the “protein expression of DACT1 and DACT2” value [1] of the same compound?
A: The value was “not altered”.

Q: What about the “acetylation intensity of histone H3 and H4” value [2] of the same compound?
A: Its value is “increased”.

Q: What about the acetylation of tubulin [2] of the same compound?
A: The acetylation of tubulin was “increased”.

Q: And the “cleaved caspase-3” value [3]?
A: Its value is “only marginally increased”.

Q: What about the “expression level of CDK4 and Cyclin D1” value [4] of the same compound?
A: The value was “reduced”.

— publication PMC9424334 (Biomolecules & Therapeutics, 2022)
